Source: paper PMC5644118 (Chemical Science, 2014)

Target: heparin-stabilized human rhSkin β-tryptase (Homo sapiens, UniProt P20231)
Assay: β-tryptase enzyme inhibition assay
Type: biochemical
How it was run: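 Heparin-stabilized recombinant human skin β-tryptase in 50 mM Tris-HCl, pH 7.4, run in a high-throughput format. Activity was read as release of free AMC from the cleaved Gly-Pro-Arg-AMC peptide substrate. Inhibition mode was assessed by Dixon plots (1/v against inhibitor concentration) at substrate 25, 50, 75, 100, 150 and 200 μM.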

Chain of heparin-stabilized human rhSkin β-tryptase (P20231 31-275): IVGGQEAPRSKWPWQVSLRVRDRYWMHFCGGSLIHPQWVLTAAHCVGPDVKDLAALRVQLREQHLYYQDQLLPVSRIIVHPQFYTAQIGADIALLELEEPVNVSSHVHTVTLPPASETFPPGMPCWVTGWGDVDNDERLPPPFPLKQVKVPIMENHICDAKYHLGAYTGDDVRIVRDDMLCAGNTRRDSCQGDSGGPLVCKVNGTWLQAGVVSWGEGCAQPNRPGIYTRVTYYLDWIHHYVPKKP

inhibition of β-tryptase (in words): no inhibition of β-tryptase at all
Compound: C[C@H](NC(=O)CNC(=O)CCC(=O)N/N=C/c1cc(/C=N/NC(=O)CCC(=O)NCC(=O)N[C@@H](C)C(=O)N[C@@H](Cc2ccccc2)C(=O)N[C@@H](CCC(=O)O)C(N)=O)cc(/C=N/NC(=O)CCC(=O)NCC(=O)N[C@@H](C)C(=O)N[C@@H](Cc2ccccc2)C(=O)N[C@@H](CCC(=O)O)C(N)=O)c1)C(=O)N[C@@H](Cc1ccccc1)C(=O)N[C@@H](CCC(=O)O)C(N)=O [5(E)3]
